Consider six molecules from ChEMBL document CHEMBL3414541, “Discovery of new thienopyrimidinone derivatives displaying antimalarial properties toward both erythrocytic and hepatic stages of Plasmodium” (Eur J Med Chem, 2015).

Calls of active or inactive are those of the source. The calls are words filed in the database; no cut-off is given here.

Data set [1] deals with Plasmodium falciparum. Description: Antiplasmodial activity against multi-drug resistant Plasmodium falciparum K1 infected in human erythrocytes assessed as depolarization of mitochondrial membrane at IC50 after 20 mins by flow cytometric analysis. It counts as functional, organism-based.
A short description of data set [2]: Selectivity index, ratio of CC50 for human HepG2 cells to IC50 for multi-drug resistant Plasmodium falciparum K1 infected in human erythrocytes.
Data set [3] concerns Plasmodium falciparum. In words: Antiplasmodial activity against multi-drug resistant erythrocytic stage of Plasmodium falciparum K1 isolated from synchronized culture assessed as reduction in parasitemia at 5 X IC50 measured for 32 hrs by spectrophotometric analysis relative to control. It is filed as functional. Further details: scale not given: the % may be the effect or the level left. In a few lines:
(§1)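 K1 cultures were synchronized to an 8-h window with 5% D-sorbitol and held in 24-well plates at 0.8% parasitemia and 4% hematocrit. They received 8-h compound pulses (DMSO <0.5%) at successive points of the cycle, then three washes and culture to the ring stage of the next cycle. Fluorescence read at 497/520 nm; % growth inhibition versus DMSO control; chloroquine as positive control.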

The test system of another data set is Plasmodium yoelii. In words: Antiplasmodial activity against liver stage of Plasmodium yoelii 17X NL sporozoites infected in human HepG2 cells expressing CD81 after 48 hrs by DAPI staining-based immunofluorescence analysis. It counts as functional, organism-based. The settings on record: HepG2, 48 h. In a few lines:
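HepG2/CD81 cells were grown in D-MEM with 10% FBS. 25×10^3 cells/well went on collagen-coated wells; after 24 h they received compound and 5000 P. yoelii sporozoites together, then were spun 900 × g for 10 min at 4 °C. Treatment was renewed at 3 h and 24 h. At 48 h cells were methanol-fixed, stained with anti-HSP70 immunofluorescence, and parasites counted by microscopy. IC50 is 50% fewer parasites than in 0.5% DMSO controls.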

Data set [4] is described as follows: Cytotoxicity against human HepG2 cells expressing CD81 assessed as cell viability after 72 hrs by MTT assay. It counts as cell-based.
A short description of data set [5]: Selectivity index, ratio of CC50 for human HepG2 cells to IC50 for chloroquine-sensitive Plasmodium falciparum 3D7 infected in human erythrocytes. It is filed as functional. In a few lines:
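SI = HepG2 CC50 (72 h MTT) / P. falciparum IC50. […] Cultures were exposed 72 h at 37 °C to compound (DMSO final <0.5%), in duplicate. Growth was read by SYBR Green I lysis fluorescence (ex 497, em 520 nm), from three independent experiments.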

In data set [6] the test system is Plasmodium falciparum. In words: Antiplasmodial activity against chloroquine-sensitive Plasmodium falciparum 3D7 infected in human erythrocytes assessed as parasite growth inhibition after 72 hrs by SYBR Green I dye-based fluorescence assay. It is filed as functional, organism-based. A digest of the protocol: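 Parasites grown in A+ human erythrocytes (2.5% haematocrit) in RPMI 1640 with 25 mM HEPES, 25 mM NaHCO3 and 10% A+ serum, at 37 °C under 6% CO2/14% O2/80% N2. Rings were sorbitol-synchronized. Compounds in DMSO (<0.5% final) were incubated 72 h at 2% haematocrit and 1% parasitaemia. SYBR Green lysis read at ex 497/em 520 nm; duplicates; IC50 from three independent experiments.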

The nature of data set [7]: Selectivity index, ratio of CC50 for human HepG2 cells expressing CD81 to IC50 for liver stage of Plasmodium yoelii 17X NL sporozoites infected in human HepG2 cells expressing CD81. It is filed as functional.
The subject of data set [8] is Plasmodium falciparum. In words: Antiplasmodial activity against multi-drug resistant erythrocytic stage of Plasmodium falciparum K1 isolated from synchronized culture assessed as reduction in parasitemia at 5 X IC50 measured for 8 hrs by spectrophotometric analysis relative to control. It is filed as functional. On the set-up: scale not given: the % may be the effect or the level left. A digest of the protocol:
as §1

The next data set has as its system Plasmodium berghei. Description: Antiplasmodial activity against chloroquine-sensitive Plasmodium berghei NK65 infected in Swiss mouse assessed as reduction in parasitemia at 2.5 mg/kg, ip bid administered for 4 days measured on day 4 by Giemsa staining relative to control. As to conditions: route intraperitoneal. It is filed as functional. On the set-up: scale not given: the % may be the effect or the level left. In a few lines: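 Male Swiss mice (20 ± 2 g) were infected on day 0 with 10^7 parasitized cells in 0.9% saline. Groups of 5 were dosed ip at 2.5 mg/kg twice a day from day 0 to day 3.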

The subject of data set [9] is Plasmodium falciparum. Description: Antiplasmodial activity against multi-drug resistant Plasmodium falciparum K1 infected in human erythrocytes assessed as parasite growth inhibition after 72 hrs by SYBR Green I dye-based fluorescence assay. It counts as functional, organism-based. As to conditions: read-out: IC50.
Data set [10] can be described thus: (§2) Cytotoxicity against human HepG2 cells assessed as cell viability after 72 hrs by MTT assay. It counts as cell-based. The settings on record: HepG2 cells. In a few lines: (§3)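 Cells were kept in RPMI with 10% FBS. 5×10^3 cells/well were settled 24 h, then exposed to compound from DMSO (final <0.5%): CHO for 24 h, HepG2 for 72 h, in duplicate. Wells were checked for precipitate. MTT was added for 2 h at 37 °C, formazan dissolved in DMSO, and A570 read (630 nm reference). Viability is % of untreated cells; CC50 from non-linear regression, mean of three experiments.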

The subject of data set [11] is Salmonella typhimurium. Description: Mutagenicity in Salmonella typhimurium TA97A at 2.5 mM after 1 hr by Ames test in presence of S9 fraction. It is filed as toxicity, organism-based. The settings on record: salmonella enterica subsp. enterica serovar typhimurium, s9, 1 h, 2500 µM. A digest of the protocol:
(§4)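 Tester strains were grown overnight in nutrient broth. Top agar was added and the mix plated on Vogel-Bonner agar. Revertants were counted after 48 h at 37 °C in the dark. A twofold rise over spontaneous revertants counts as mutagenic.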

Another data set has as its system Leishmania donovani. Description: Antileishmanial activity against promastigote stage of Leishmania donovani assessed as parasite growth inhibition after 72 hrs by MTT assay. It counts as functional, organism-based. In a few lines: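 L. donovani promastigotes were grown at 27 °C in Schneider's medium with 10% FBS. 1×10^6 log-phase cells/well were exposed to compound from DMSO (final <0.5% v/v) for 72 h at 27 °C, in duplicate. MTT was then added for 6 h, formazan dissolved in DMSO, and A570 read (630 nm reference). IC50 came from non-linear regression, mean of three independent experiments.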

In data set [12] the test system is Salmonella typhimurium. Description: Mutagenicity in Salmonella typhimurium TA100 at 2.5 mM after 1 hr by Ames test in presence of S9 fraction. It counts as toxicity, organism-based. As to conditions: salmonella enterica subsp. enterica serovar typhimurium, s9, 1 h, 2500 µM. A digest of the protocol: as §4
A short description of data set [13]: Inhibition of Plasmodium falciparum DHFR after 48 hrs. In a few lines: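 Recombinant S. cerevisiae whose own DHFR is replaced by the P. falciparum DHFR domain was used. 1×10^4 cells were grown in YEPD with compound from DMSO (final <0.5%) at 30 °C for 48 h, in duplicate. Growth was read as A660. IC50 (50% growth inhibition) came from non-linear regression.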

For data set [14], the system named is Plasmodium falciparum. In words: Antiplasmodial activity against multi-drug resistant Plasmodium falciparum K1 infected in human erythrocytes assessed as parasite growth inhibition after 72 hrs by SYBR Green I dye-based fluorescence assay in presence of ascorbic acid. It counts as functional, organism-based. As to conditions: K1, 72 h. In a few lines:
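Same SYBR Green I 72 h growth assay on the K1 strain (2% haematocrit, 1% parasitaemia, 37 °C, 6% CO2/14% O2/80% N2, DMSO <0.5%), with 800 µM ascorbic acid in the medium as radical trap. Duplicates; artesunate as positive control; IC50 derived.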

Data set [15] has as its system Salmonella typhimurium. Description: Mutagenicity in Salmonella typhimurium TA100 at 2.5 mM after 1 hr by Ames test in absence of S9 fraction. It counts as toxicity, organism-based. As to conditions: salmonella enterica subsp. enterica serovar typhimurium, 2500 µM. A digest of the protocol:
(§5)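 Tester strains were grown overnight in nutrient broth. 0.1 mL culture was incubated 1 h at 37 °C with shaking with compound (2.5–25 mM DMSO solutions), with or without 4% S9 mix. Top agar was added and the mix plated on Vogel-Bonner agar. Revertants were counted after 48 h at 37 °C in the dark. A twofold rise over spontaneous revertants counts as mutagenic.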

The test system of data set [16] is Salmonella typhimurium. Description: Mutagenicity in Salmonella typhimurium TA97A at 2.5 mM after 1 hr by Ames test in absence of S9 fraction. As to conditions: salmonella enterica subsp. enterica serovar typhimurium, 2500 µM. It is filed as toxicity, organism-based. A digest of the protocol: as §5
The next data set has as its system Toxoplasma gondii. In words: Antitoxoplasmic activity against tachyzoite stage of Toxoplasma gondii PRU transfected with beta galactosidase infected in HFF assessed as parasite growth inhibition after 96 hrs by colorimetric microtiter assay. It is filed as functional. A digest of the protocol: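 Confluent HFF monolayers (1×10^4 seeded) were infected with 2×10^3 PRU-β-Gal tachyzoites for 3 h. Compounds from DMSO (final <0.5%) were then added in triplicate for 96 h at 37 °C. CPRG was added at 500 µM final for 24 h more, then A570 read (630 nm reference). IC50 came from non-linear regression, mean of three experiments.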

A short description of data set [17]: Genotoxicity in DNA (unknown origin) incubated for 24 hrs in dark condition by methyl green displacement assay. In a few lines: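 DNA-methyl green (4 mg in 20 mL 0.05 M Tris-HCl pH 7.5 with 7.5 mmol/L MgSO4) was shaken 24 h at 37 °C. It was then added to compound from DMSO (final <0.5%). A630 was read, and read again after 24 h at room temperature in the dark. DC50 is the concentration displacing 50% of methyl green.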

Another data set relates to HepG2. Described as §2. It counts as cell-based. The settings on record: hepg2, 72 h, 72 h, read-out: CC50. A digest of the protocol:
as §3

Data set [18] is described as follows: Inhibition of hemozoin polymerization after 24 hrs by spectroscopic analysis. It counts as functional. A digest of the protocol:
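Hemozoin (4 mM solution in 0.1 M NaOH) was mixed with compound at drug:heme ratios of 1:1 to 8:1, in triplicate. Acetic acid was added to pH 3, and samples were incubated 24 h at 37 °C. Soluble, DMSO-soluble and pellet fractions were separated by centrifugation. Each fraction was quantified at A405 against a hemozoin standard curve. IC50 is 50% decrease in polymerization.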

The nature of data set [19]: Cytotoxicity against CHO cells assessed as cell viability after 24 hrs by MTT assay. As to conditions: chinese hamster. It counts as cell-based, Cricetulus griseus. In a few lines:
as §3

For the molecule `CC(C)(C)Nc1nc2cc(-c3ccc(Cl)cc3)sc2c(=O)[nH]1`, the outcome in the data set on Plasmodium falciparum [1] was inactive.

In the case of `Cc1ccc(-c2cc3nc(NC(C)(C)C)[nH]c(=O)c3s2)cc1.Cl`, the “Ratio CC50/IC50” value was 533 in data set [2], 686 in [5] and greater than 4086 in data set [7]. Moreover, the figures for the Activity in the data set with Plasmodium falciparum [3], in the data set on Plasmodium falciparum [8] and in the data set on Plasmodium berghei were 30%, 41% and 45%, respectively. Further, the IC50 came to 0.035 µM in the data set on Plasmodium yoelii, 0.035 µM in the data set on Plasmodium falciparum [6] and 0.045 µM in the data set with Plasmodium falciparum [9]. In addition, the CC50 at 72 h in data set [4] is greater than 143 µM; in [10], 24 µM.

On to `Cc1ccc(-c2cc3nc(NC(C)C)[nH]c(=O)c3s2)cc1`, for which the entries for the “Ratio CC50/IC50” value in data set [2] and in data set [5] were 62 and 202, respectively. Besides, the Activity entry in the data set with Salmonella typhimurium [11], in the data set on Salmonella typhimurium [12], with Salmonella typhimurium [15] and in the data set with Salmonella typhimurium [16] was “Non-toxic” each time. In addition, the IC50 was greater than 10 µM in the data set with Leishmania donovani; greater than 250 µM in data set [13]; 0.9 µM in the data set on Plasmodium falciparum [14]; 0.247 µM with Plasmodium falciparum [6]; greater than 10 µM with Toxoplasma gondii; 0.8 µM with Plasmodium falciparum [9]. In [18], this molecule came in with an IC50 greater than 25000 µM. In addition, in [17], the DC50 was greater than 25000 µM. The CC50 in the data set with HepG2 was determined as 49.4 µM.

With `COc1cccc2c1C(=O)c1c(O)c3c(c(O)c1C2=O)C[C@@](O)(C(=O)CO)C[C@@H]3O[C@H]1C[C@H](N)[C@H](O)[C@H](C)O1` [DOXORUBICIN], the CC50 at 24 h in data set [19] amounted to 0.6 µM.

Consider `CC(C)(C)Nc1nc2cc(-c3ccc(Cl)cc3)sc2c(=O)[nH]1.O=C(O)/C=C/C(=O)O`, for which the figures for the “Ratio CC50/IC50” value in [2], in [5] and in data set [7] were 78, 93 and greater than 2000, respectively. Moreover, the values for the IC50 with Plasmodium yoelii, in the data set with Plasmodium falciparum [6] and with Plasmodium falciparum [9] were 0.06 µM, 0.168 µM and 0.8 µM, respectively. Also, the CC50 at 72 h was greater than 120 µM in data set [4] and 15.6 µM in data set [10].

In the case of `Cc1ccc(-c2cc3nc(NC(C)(C)C)[nH]c(=O)c3s2)cc1`, the outcome with Plasmodium falciparum [1] was inactive.
